Tests used:
[1] = biological target: T1, Cholecystokinin receptor type A (Rattus norvegicus) (UniProt P30551); assay: Binding affinity towards Cholecystokinin type A receptor (CCK-A) receptor from rat pancreas using [125I]bolton Hunter CCK-8 as radioligand at a concentration of 10 um
T1 sequence (whole entry): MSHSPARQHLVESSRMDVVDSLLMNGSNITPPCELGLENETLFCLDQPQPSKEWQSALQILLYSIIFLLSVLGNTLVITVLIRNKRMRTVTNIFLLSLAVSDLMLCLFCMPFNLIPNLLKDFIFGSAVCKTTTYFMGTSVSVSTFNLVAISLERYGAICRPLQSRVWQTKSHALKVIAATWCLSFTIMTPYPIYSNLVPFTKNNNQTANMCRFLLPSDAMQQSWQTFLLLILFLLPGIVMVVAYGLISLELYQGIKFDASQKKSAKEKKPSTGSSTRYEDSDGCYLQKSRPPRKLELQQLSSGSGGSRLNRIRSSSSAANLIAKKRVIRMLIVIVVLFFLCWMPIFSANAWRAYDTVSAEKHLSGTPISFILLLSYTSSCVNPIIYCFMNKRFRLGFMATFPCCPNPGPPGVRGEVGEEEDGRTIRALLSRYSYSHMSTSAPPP
Procedure, shortened: (§1)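 IC50 = concentration giving half-maximal inhibition of specific [125I]Bolton Hunter CCK-8 binding, with CCK-B sites from mouse cerebral cortex and CCK-A sites from rat pancreas. Weaker compounds given as % inhibition at 10 μM. Values are geometric means of at least three separate experiments; statistical errors 15% of the mean.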

[2] = biological target: T2, Gastrin/cholecystokinin type B receptor (Mus musculus, UniProt P56481); assay: Binding affinity towards Cholecystokinin type B receptor (CCK-B) receptor in mouse cerebral cortex using [125I]bolton Hunter CCK-8 as radioligand; assay type: tissue-based
T2 sequence (P56481 whole entry): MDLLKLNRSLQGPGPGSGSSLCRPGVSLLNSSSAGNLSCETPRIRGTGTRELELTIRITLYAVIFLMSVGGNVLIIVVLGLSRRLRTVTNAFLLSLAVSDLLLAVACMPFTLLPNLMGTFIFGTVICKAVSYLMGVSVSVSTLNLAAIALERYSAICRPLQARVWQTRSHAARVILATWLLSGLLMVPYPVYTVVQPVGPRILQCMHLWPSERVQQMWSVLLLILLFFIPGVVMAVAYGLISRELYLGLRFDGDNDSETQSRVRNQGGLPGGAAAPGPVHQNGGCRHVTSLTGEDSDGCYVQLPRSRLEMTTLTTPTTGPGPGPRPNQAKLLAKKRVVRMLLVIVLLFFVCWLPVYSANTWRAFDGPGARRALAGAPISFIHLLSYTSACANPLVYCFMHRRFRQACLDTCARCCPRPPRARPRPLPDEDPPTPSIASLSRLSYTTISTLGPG

[3] = biological target: T3, Cholecystokinin receptor type A (Rattus norvegicus, UniProt P30551); assay: Binding affinity towards Cholecystokinin type A receptor (CCK-A) receptor from rat pancreas using [125I]bolton Hunter CCK-8 as radioligand; procedure, shortened: as §1
T3 sequence (P30551 whole entry): T1 sequence (whole entry)

[4] = The compound was tested for systemic plasma clearance(CL) in rats and is expressed in mL/min/kg.; assay type: ADME, organism-based; details: rat
Procedure, shortened: (§2)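 Fasted male Wistar rats, three per group, given a single oral nominal dose of 10 mg/kg or a single iv nominal dose of 5 mg/kg. Vehicle was either 25:40:35 ethanol/PEG400/5% dextrose water or 10:40:50 dimethylacetamide/PEG400/5% dextrose water. Heparinized plasma taken from a jugular vein cannula at serial times out to 24 h and assayed by validated HPLC-fluorescence. Noncompartmental analysis; %F = dose-normalized po AUC/iv AUC.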

[5] = The compound tested for maximum observed plasma concentration in rats and is expressed in microgram/mL.; assay type: ADME, organism-based; details: rat; procedure, shortened: as §2
[6] = The compound was tested for the time to reach maximum observed plasma concentration in rats and is expressed in mins.; assay type: ADME, organism-based; details: rat; procedure, shortened: as §2
[7] = The compound was tested for percent absolute oral bioavailability (%F) in rats and value in parenthesis indicate percent relative standard deviation (% RSD).; assay type: ADME, organism-based; details: rat, in vivo, read-out: F (%RSD); procedure, shortened: as §2
[8] = The compound was tested for percent absolute oral bioavailability (%F) in rats; assay type: ADME, organism-based; details: rat, in vivo; procedure, shortened: as §2
[9] = biological target: T4, Gastrin/cholecystokinin type B receptor (Mus musculus) (UniProt P56481); assay: Binding affinity towards Cholecystokinin type B receptor (CCK-B) receptor in mouse cerebral cortex using [125I]bolton Hunter CCK-8 as radioligand at a concentration of 10 um; assay type: tissue-based; procedure, shortened: as §1
T4 sequence (whole entry): T2 sequence (P56481 whole entry)

| Compound | IC50 [2] | IC50 [3] | other results |
| --- | --- | --- | --- |
| Cc1cccc(NC(=O)NNc2nc3ccccc3c(=O)n2-c2ccc(Cl)cc2)c1 | 1170 nM |  | inhibition [1]: 10% |
| COc1ccccc1NC(=O)NNc1nc2ccccc2c(=O)n1-c1cccc(OC(C)C)c1 | 10 nM | 4200 nM |  |
| Cc1cccc(NC(=O)NNc2nc3ccccc3c(=O)n2-c2ccccc2)c1 | 1080 nM |  | inhibition [1]: 39% |
| CN(C)c1cccc(-n2c(NNC(=O)Nc3cccc(C#N)c3)nc3ccccc3c2=O)c1 | 14 nM | 7100 nM | clearance [4]: 29.5 mL/min/kg; Cmax [5]: 910 ng/mL; Tmax [6]: 25 min; bioavailability [7]: 22% |
| Cc1cccc(NC(=O)NNc2nc3ccccc3c(=O)n2-c2cccc3ccccc23)c1 | 3560 nM |  | inhibition [1]: 7% |
| CC(C)Oc1cccc(-n2c(NNC(=O)Nc3ccc(Cl)cc3)nc3ccccc3c2=O)c1 | 14 nM | 3590 nM |  |
| CC(C)Oc1cccc(-n2c(NNC(=O)Nc3ccccc3)nc3ccccc3c2=O)c1 | 15 nM | 4580 nM |  |
| CC(C)Oc1cccc(-n2c(NNC(=O)c3ccc(Br)cc3)nc3ccccc3c2=O)c1 | 88 nM | 5560 nM |  |
| CC(C)Oc1cccc(-n2c(NNC(=O)Nc3cccc([N+](=O)[O-])c3)nc3ccccc3c2=O)c1 | 1 nM | 2560 nM |  |
| CN(C)c1cccc(-n2c(CCc3c[nH]c4cc(Br)ccc34)nc3ccccc3c2=O)c1 | 16 nM |  |  |
| COc1cccc(N(CC(=O)N(C)c2ccccc2)C(=O)CNC(=O)Nc2cccc(C)c2)c1 | 8 nM | 140 nM |  |
| Cc1cccc(NC(=O)NNc2nc3ccccc3c(=O)n2-c2cccc(Cl)c2Cl)c1 | 73 nM | 3010 nM |  |
| N#Cc1cccc(NC(=O)NNc2nc3ccccc3c(=O)n2-c2ccccc2)c1 | 262 nM |  | inhibition [1]: 37% |
| CCOC(=O)c1cccc(NC(=O)NNc2nc3ccccc3c(=O)n2-c2cccc3ccccc23)c1 |  |  | inhibition [1]: 5%; inhibition [9]: 35% |
| O=C(NNc1nc2ccccc2c(=O)n1-c1ccccc1)Nc1ccccc1 | 1240 nM | 7330 nM |  |
| COc1cccc(N(CC(=O)N(C)c2ccccc2)C(=O)CNC(=O)Nc2cccc(C(=O)O)c2)c1 | 23 nM | 925 nM |  |
| CC(C)Oc1cccc(-n2c(NNC(=O)Nc3cccc(C(F)(F)F)c3)nc3ccccc3c2=O)c1 | 8 nM | 2240 nM |  |
| COc1ccc(NC(=O)NNc2nc3ccccc3c(=O)n2-c2cccc(OC(C)C)c2)cc1 | 25 nM | 15500 nM |  |
| Cc1cccc(NC(=O)NNc2nc3ccccc3c(=O)n2-c2cccnc2)c1 | 4280 nM | 12500 nM |  |
| CC(C)Oc1cccc(-n2c(CCc3c[nH]c4cc(Br)ccc34)nc3ccccc3c2=O)c1 | 9.3 nM |  |  |
| CC(C)Oc1cccc(-n2c(NNC(=O)Nc3ccc(C(F)(F)F)cc3)nc3ccccc3c2=O)c1 | 38 nM | 2780 nM |  |
| CC(C)Oc1cccc(-n2c(NNC(=O)NC3CCCCC3)nc3ccccc3c2=O)c1 | 108 nM | 17300 nM |  |
| COC(=O)c1cccc(NC(=O)N[C@@H]2N=C(c3ccccc3)c3ccccc3N(C)C2=O)c1 | 8 nM |  |  |
| CC(C)Oc1cccc(-n2c(NNC(=O)Nc3ccc(Br)cc3)nc3ccccc3c2=O)c1 | 14 nM | 3430 nM |  |
| CC(C)Oc1cccc(-n2c(NNC(=O)Nc3cccc(C#N)c3)nc3ccccc3c2=O)c1 | 1.2 nM | 5350 nM |  |

Second part, led by results:

| IC50 [2] | IC50 [3] | Compound | other results |
| --- | --- | --- | --- |
| 152 nM |  | CCOC(=O)c1cccc(NC(=O)NNc2nc3ccccc3c(=O)n2-c2ccccc2)c1 | inhibition [1]: 37% |
| 22 nM | 7470 nM | COc1cccc(NC(=O)NNc2nc3ccccc3c(=O)n2-c2cccc(OC(C)C)c2)c1 |  |
| 26 nM |  | CCOC(=O)c1cccc(NC(=O)NNc2nc3ccccc3c(=O)n2-c2cccc(F)c2)c1 | inhibition [1]: 30% |
| 225 nM |  | Cc1cccc(NC(=O)NNc2nc3ccccc3c(=O)n2-c2cccc(Cl)c2)c1 | inhibition [1]: 20% |
| 7670 nM |  | CCOC(=O)c1ccccc1NC(=O)NNc1nc2ccccc2c(=O)n1-c1cccc(OC(C)C)c1 | inhibition [1]: 22% |
| 11 nM | 6400 nM | Cc1cccc(NC(=O)NNc2nc3ccccc3c(=O)n2-c2cccc(OC(C)C)c2)c1 |  |
| 2110 nM |  | COc1ccc(-n2c(NNC(=O)Nc3cccc(C)c3)nc3ccccc3c2=O)cc1OC | inhibition [1]: 34% |
| 611 nM |  | CCOC(=O)c1cccc(NC(=O)NNc2nc3ccccc3c(=O)n2-c2ccc(OC)c(OC)c2)c1 | inhibition [1]: 20% |
| 592 nM |  | CCOC(=O)c1cccc(NC(=O)NNc2nc3ccccc3c(=O)n2-c2ccc(OC)cc2)c1 | inhibition [1]: 20% |
| 5 nM | 1210 nM | CCOC(=O)c1cccc(NC(=O)NNc2nc3ccccc3c(=O)n2-c2cccc(OCC)c2)c1 |  |
| 1.9 nM | 2960 nM | CC(C)Oc1cccc(-n2c(NNC(=O)Nc3cccc(C(=O)OC(C)(C)C)c3)nc3ccccc3c2=O)c1 | clearance [4]: 18 mL/min/kg; bioavailability [8]: < 5%; Cmax [5]: < 250 ng/mL |
| 219 nM | 107 nM | Cc1cccc(NC(=O)NNc2nc3ccccc3c(=O)n2-c2cccc(N)c2)c1 |  |
| 915 nM |  | Cc1cccc(NC(=O)NNc2nc3ccccc3c(=O)n2-c2cccc(F)c2)c1 | inhibition [1]: 26% |
| 1.5 nM | 3470 nM | CCOC(=O)c1cccc(NC(=O)NNc2nc3ccccc3c(=O)n2-c2cccc(OC(C)C)c2)c1 |  |
| 50 nM | 1660 nM | CCOC(=O)c1cccc(NC(=O)NNc2nc3ccccc3c(=O)n2-c2cccc(Cl)c2Cl)c1 |  |
| 57 nM | 3160 nM | CCOC(=O)c1ccc(NC(=O)NNc2nc3ccccc3c(=O)n2-c2cccc(OC(C)C)c2)cc1 |  |
| 5.8 nM | 4450 nM | CCOc1cccc(-n2c(NNC(=O)Nc3cccc(C#N)c3)nc3ccccc3c2=O)c1 |  |
| 15 nM | 2330 nM | CCOC(=O)c1cccc(NC(=O)NNc2nc3ccccc3c(=O)n2-c2cccc(OC)c2)c1 |  |
| 45 nM | 2570 nM | CCOc1cccc(-n2c(NNC(=O)Nc3cccc(C)c3)nc3ccccc3c2=O)c1 |  |
| 319 nM | 11200 nM | CCOC(=O)c1cccc(NC(=O)NNc2nc3ccccc3c(=O)n2-c2cccnc2)c1 |  |
| 5.9 nM | 2420 nM | CC(C)Oc1cccc(-n2c(NNC(=O)Nc3cccc(Cl)c3)nc3ccccc3c2=O)c1 |  |
| 63 nM | 4900 nM | Cc1cccc(NC(=O)NNc2nc3ccccc3c(=O)n2-c2cccc(N(C)C)c2)c1 |  |
| 14 nM |  | CCOC(=O)c1cccc(NC(=O)NNc2nc3ccccc3c(=O)n2-c2ccc(Cl)cc2)c1 | inhibition [1]: 15% |
| 200 nM | 5100 nM | COc1cccc(-n2c(NNC(=O)Nc3cccc(C)c3)nc3ccccc3c2=O)c1 |  |
| 29 nM | 8110 nM | CC(C)Oc1cccc(-n2c(NNC(=O)Nc3cccc(C(=O)O)c3)nc3ccccc3c2=O)c1 |  |
| 33 nM | 4980 nM | CCOC(=O)c1cccc(NC(=O)NNc2nc3ccccc3c(=O)n2-c2cccc(Cl)c2)c1 |  |
| 97 nM |  | Cc1cccc(NC(=O)NNc2nc3ccccc3c(=O)n2-c2ccc(Cl)c(Cl)c2)c1 | inhibition [1]: 10% |
| 5 nM | 2650 nM | CCOC(=O)c1cccc(NC(=O)NNc2nc3ccccc3c(=O)n2-c2cccc(N(C)C)c2)c1 |  |
| 2.4 nM |  | CCOC(=O)c1cccc(NC(=O)NNc2nc3ccccc3c(=O)n2-c2ccc(Cl)c(Cl)c2)c1 | inhibition [1]: 16% |

From ChEMBL document CHEMBL1131373, “Novel nonpeptide CCK-B antagonists: design and development of quinazolinone derivatives as potent, selective, and orally active CCK-B antagonists” (J Med Chem, 1998)
